{"source": "ChEMBL document CHEMBL1125113", "about": "“(S)-5-fluoro-8-hydroxy-2-(dipropylamino)tetralin: a putative 5-HT1A-receptor antagonist” (J Med Chem, 1990)", "key": {"Rattus norvegicus [1]": {"test_system": "Rattus norvegicus", "test": "The effect on the accumulation of 5-HTP in rat brain(striatum), by subcutaneous administration at a dose of 32(umol/kg)", "type": "functional", "procedure,_shortened": "(§1)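 Nonpretreated rats received the test drug sc 60 min before death. The decarboxylase inhibitor NSD 1015 (287 µmol/kg sc) was given 30 min before death. Brain 5-HTP and DOPA in limbic and striatal regions were measured by HPLC with electrochemical detection. Values are means ± SEM, with n = 9 controls and 5–7 per experimental group.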"}, "[2]": {"target": "T1, 5-hydroxytryptamine receptor 1A (Rattus norvegicus, UniProt P19327)", "T1 sequence (P19327 whole entry)": "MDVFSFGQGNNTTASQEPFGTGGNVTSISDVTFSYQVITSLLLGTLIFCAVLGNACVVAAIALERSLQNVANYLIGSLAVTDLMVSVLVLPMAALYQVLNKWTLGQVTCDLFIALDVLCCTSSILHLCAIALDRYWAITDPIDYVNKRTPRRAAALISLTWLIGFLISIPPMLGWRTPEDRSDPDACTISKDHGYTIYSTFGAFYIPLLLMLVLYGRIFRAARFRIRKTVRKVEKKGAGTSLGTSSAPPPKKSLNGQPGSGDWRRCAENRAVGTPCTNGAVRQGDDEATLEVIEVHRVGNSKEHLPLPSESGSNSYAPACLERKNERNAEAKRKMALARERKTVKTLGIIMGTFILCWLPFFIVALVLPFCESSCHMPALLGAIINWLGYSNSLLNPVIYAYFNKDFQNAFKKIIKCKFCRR", "test": "Binding affinity towards 5-hydroxytryptamine 1A receptor sites in cortical membranes using [3H]8-OH-DPAT as radioligand", "type": "cell membranes"}, "[3]": {"target": "T2, Aromatic-L-amino-acid decarboxylase (Homo sapiens) (UniProt P20711)", "T2 sequence (whole entry)": "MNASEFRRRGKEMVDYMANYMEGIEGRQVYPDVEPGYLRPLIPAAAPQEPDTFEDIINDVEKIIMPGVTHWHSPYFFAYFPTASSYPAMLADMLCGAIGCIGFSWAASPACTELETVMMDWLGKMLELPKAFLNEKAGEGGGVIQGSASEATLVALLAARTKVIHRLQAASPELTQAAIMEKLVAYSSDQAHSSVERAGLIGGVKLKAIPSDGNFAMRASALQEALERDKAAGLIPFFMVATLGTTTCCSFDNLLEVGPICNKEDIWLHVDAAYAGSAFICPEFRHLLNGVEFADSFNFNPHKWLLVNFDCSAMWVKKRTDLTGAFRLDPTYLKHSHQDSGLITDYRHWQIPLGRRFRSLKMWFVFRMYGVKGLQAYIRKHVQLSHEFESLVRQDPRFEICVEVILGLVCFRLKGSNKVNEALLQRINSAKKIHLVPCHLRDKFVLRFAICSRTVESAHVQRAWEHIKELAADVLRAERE", "test": "The effect on the accumulation of DOPA in rat brain(striatum), by subcutaneous administration at a dose of 10(umol/kg)", "type": "functional, organism-based", "settings": "target entry is the homologue from another species", "procedure,_shortened": "as §1"}, "[4]": {"target": "T2, Aromatic-L-amino-acid decarboxylase (Homo sapiens)", "test": "The effect on the accumulation of DOPA in rat brain(limbic), by subcutaneous administration at a dose of 10(umol/kg)", "type": "functional, organism-based", "settings": "target entry is the homologue from another species", "procedure,_shortened": "as §1"}, "Rattus norvegicus [5]": {"test_system": "Rattus norvegicus", "test": "The effect on the accumulation of 5-HTP in rat brain(limbic), by subcutaneous administration at a dose of 10(umol/kg)", "type": "functional", "procedure,_shortened": "as §1"}, "Rattus norvegicus [6]": {"test_system": "Rattus norvegicus", "test": "The effect on the accumulation of 5-HTP in rat brain(striatum), by subcutaneous administration at a dose of 10(umol/kg)", "type": "functional", "procedure,_shortened": "as §1"}, "[7]": {"target": "T2, Aromatic-L-amino-acid decarboxylase (Homo sapiens)", "test": "The effect on the accumulation of DOPA in rat brain(striatum), by subcutaneous administration at a dose of 0.32(umol/kg)", "type": "functional, organism-based", "settings": "target entry is the homologue from another species", "procedure,_shortened": "as §1"}, "Rattus norvegicus [8]": {"test_system": "Rattus norvegicus", "test": "The effect on the accumulation of 5-HTP in rat brain(striatum), by subcutaneous administration at a dose of 0.32(umol/kg)", "type": "functional", "procedure,_shortened": "as §1"}, "[9]": {"target": "T2, Aromatic-L-amino-acid decarboxylase (Homo sapiens)", "test": "The effect on the accumulation of DOPA in rat brain(limbic), by subcutaneous administration at a dose of 0.32(umol/kg)", "type": "functional, organism-based", "settings": "target entry is the homologue from another species", "procedure,_shortened": "as §1"}, "Rattus norvegicus [10]": {"test_system": "Rattus norvegicus", "test": "The effect on the accumulation of 5-HTP in rat brain(limbic), by subcutaneous administration at a dose of 0.32(umol/kg)", "type": "functional", "procedure,_shortened": "as §1"}}}
{"smiles": "CCCN(CCC)[C@H]1CCc2c(F)ccc(O)c2C1", "values": [{"measurement": "Potencymean", "setting": "Rattus norvegicus [1]", "value": 91.4, "unit": "ng/g"}, {"measurement": "Ki", "setting": "[2]", "value": 52, "unit": "nM"}, {"measurement": "Potencymean", "setting": "[3]", "value": "< 682", "unit": "ng/g"}, {"measurement": "Potencymean", "setting": "[4]", "value": 324, "unit": "ng/g"}, {"measurement": "Potencymean", "setting": "Rattus norvegicus [5]", "value": 152, "unit": "ng/g"}]}
{"smiles": "CCCN(CCC)[C@@H]1CCc2c(F)ccc(O)c2C1", "values": [{"measurement": "Ki", "setting": "[2]", "value": 6.1, "unit": "nM"}, {"measurement": "Potencymean", "setting": "[3]", "value": 1190, "unit": "ng/g"}, {"measurement": "Potencymean", "setting": "[4]", "value": 398, "unit": "ng/g"}, {"measurement": "Potencymean", "setting": "Rattus norvegicus [6]", "value": "<59.7", "unit": "ng/g"}, {"measurement": "Potencymean", "setting": "Rattus norvegicus [5]", "value": "<86.5", "unit": "ng/g"}]}
{"smiles": "CCCN(CCC)[C@@H]1CCc2cccc(O)c2C1", "values": [{"measurement": "Potencymean", "setting": "[7]", "value": 909, "unit": "ng/g"}, {"measurement": "Potencymean", "setting": "Rattus norvegicus [8]", "value": "<53.3", "unit": "ng/g"}, {"measurement": "Potencymean", "setting": "[9]", "value": 371, "unit": "ng/g"}, {"measurement": "Potencymean", "setting": "Rattus norvegicus [10]", "value": "<103", "unit": "ng/g"}]}
